Data as given in ChEMBL document CHEMBL1132588, “Synthesis, CoMFA analysis, and receptor docking of 3,5-diacyl-2, 4-dialkylpyridine derivatives as selective A3 adenosine receptor antagonists” (J Med Chem, 1999).

Legend:
Adenosine receptor A1 [1] = target: T1, Adenosine receptor A1 (Rattus norvegicus, UniProt P25099); test: Displacement of specific [3H]-CGS- 21680R-PIA binding to Adenosine A1 receptor in rat brain membranes.; assay type: cell membranes; details: in the assay text read “[3H]R-PIA” for “[3H]-CGS- 21680R-PIA”
T1 sequence (P25099 whole entry): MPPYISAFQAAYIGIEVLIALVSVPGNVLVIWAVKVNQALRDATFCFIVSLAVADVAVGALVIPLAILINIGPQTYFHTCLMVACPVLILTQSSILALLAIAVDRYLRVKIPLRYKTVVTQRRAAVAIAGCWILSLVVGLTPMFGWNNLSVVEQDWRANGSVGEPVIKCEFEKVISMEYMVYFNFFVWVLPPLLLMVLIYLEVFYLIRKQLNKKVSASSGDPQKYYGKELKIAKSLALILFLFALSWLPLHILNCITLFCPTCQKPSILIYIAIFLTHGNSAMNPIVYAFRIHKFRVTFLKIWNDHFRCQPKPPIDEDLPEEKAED
Procedure, shortened: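 A1 binding used [3H]R-PIA on rat cerebral cortex membranes. Adenosine deaminase (3 units/mL) was included in membrane preparation, in a 30 min preincubation at 30 °C, and throughout radioligand incubation. Competitors were DMSO stocks diluted in buffer, with DMSO never above 2%.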

[2] = target: T2, Adenosine receptor A3 (Homo sapiens) (UniProt P0DMS8); test: Displacement of specific[125 I]AB-MECA binding at human Adenosine A3 receptor expressed in HEK cells at 10 e-4M; assay type: cell-based; details: HEK293
T2 sequence (whole entry): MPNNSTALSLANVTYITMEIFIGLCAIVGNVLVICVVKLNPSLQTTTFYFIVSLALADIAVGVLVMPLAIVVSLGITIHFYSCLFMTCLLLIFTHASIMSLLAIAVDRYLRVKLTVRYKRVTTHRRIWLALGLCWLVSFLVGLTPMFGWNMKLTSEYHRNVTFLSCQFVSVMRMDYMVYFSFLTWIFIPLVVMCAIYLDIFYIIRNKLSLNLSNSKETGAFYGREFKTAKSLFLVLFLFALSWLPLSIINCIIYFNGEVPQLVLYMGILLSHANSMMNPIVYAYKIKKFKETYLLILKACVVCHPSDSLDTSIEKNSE

[3] = target: Adenosine receptor A2a (Rattus norvegicus) (UniProt P30543); test: (§1) Displacement of specific [3H]-CGS- 21680 binding to Adenosine A2A receptor in rat striatal membranes; assay type: cell membranes; details: Membrane
Procedure, shortened: (§2)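 Rat striatal membranes labelled with [3H]CGS 21680 for A2A binding. Adenosine deaminase (3 units/mL) was present during membrane preparation, during a 30 min preincubation at 30 °C, and during radioligand incubation. Competitors were dissolved in DMSO and diluted in buffer (DMSO ≤2%).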

Adenosine receptor A2a = Adenosine receptor A2a (Rattus norvegicus, UniProt P30543); test: Inhibition of [3H]-CGS- 21680 binding to Adenosine A2A receptor in rat striatal membranes.; assay type: cell membranes, Membrane
[4] = target: T3, Adenosine receptor A3 (Rattus norvegicus) (UniProt P28647); test: (§3) Displacement of specific [125I]AB-MECA binding at rat Adenosine A3 receptor stably expressed in CHO cells; assay type: cell-based
T3 sequence (whole entry): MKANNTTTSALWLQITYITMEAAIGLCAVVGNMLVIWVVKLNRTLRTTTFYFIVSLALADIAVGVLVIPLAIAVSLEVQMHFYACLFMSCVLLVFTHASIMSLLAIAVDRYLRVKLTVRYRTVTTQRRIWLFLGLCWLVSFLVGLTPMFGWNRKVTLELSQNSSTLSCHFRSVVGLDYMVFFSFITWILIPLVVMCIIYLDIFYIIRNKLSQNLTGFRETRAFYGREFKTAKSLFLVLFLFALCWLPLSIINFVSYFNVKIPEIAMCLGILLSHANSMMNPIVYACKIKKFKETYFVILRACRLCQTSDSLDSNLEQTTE
Procedure, shortened: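 Membranes from CHO cells stably expressing rat A3 receptor (0.3 mg protein/mL) were incubated with [125I]AB-MECA (final 0.3 nM) and test compound in 50 mM Tris, 10 mM Mg2+, 1 mM EDTA, pH 8.0. Compounds were dissolved in DMSO, with DMSO never exceeding 2%. At least five competitor concentrations spanning 3 orders of magnitude were tested. Nonspecific binding was defined with R-PIA. Bound ligand was collected by filtration over GF/B filters; n = 3-5.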

[5] = target: T2, Adenosine receptor A3 (Homo sapiens); test: (§4) Displacement of specific [125 I]AB-MECA binding at human Adenosine A3 receptor expressed in HEK cells; assay type: cell-based; details: HEK293; concentration not given here
Procedure, shortened: (§5)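 Membranes from HEK-293 cells stably expressing human A3 receptor (clone HS-21a), or from CHO cells stably expressing rat A3 receptor (rat: n = 3-5), in 50 mM Tris, 10 mM Mg2+, 1 mM EDTA, pH 8.0. Membranes at 0.3 mg protein/mL with [125I]AB-MECA at 0.3 nM final. Nonspecific binding defined with R-PIA. Competitors were dissolved in DMSO (≤2% final) and tested at ≥5 concentrations spanning 3 log units. Bound ligand was separated by GF/B filtration with three buffer rinses; Ki was derived.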

Rattus norvegicus [6] = species on record: Rattus norvegicus; test: Ratio of the binding affinities against rat A3 receptor / human A3 receptor, Ki(rA1) / Ki (hA3).
Procedure, shortened: (§6)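 Ratio of Ki values from binding assays. For A3, [125I]AB-MECA (final 0.3 nM) bound membranes of HEK-293 cells expressing human A3 (clone HS-21a) or CHO cells expressing rat A3, in Tris/Mg2+/EDTA buffer at pH 8.0. For rat A1, [3H]R-PIA bound cerebral cortex membranes, with adenosine deaminase (3 units/mL) present, including a 30 min preincubation at 30 °C.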

Rattus norvegicus [7] = species on record: Rattus norvegicus; test: Ratio of the binding affinities against rat A3 receptor / rat A3 receptor, Ki(rA1) / Ki (rA3).; procedure, shortened: as §6
[8] = target: T2, Adenosine receptor A3 (Homo sapiens); test: as §4; assay type: cell-based; details: HEK293
Adenosine receptor A3 [9] = target: T4, Adenosine receptor A3 (Homo sapiens, UniProt P0DMS8); test: as §4; assay type: cell-based, HEK293; procedure, shortened: as §5
T4 sequence (P0DMS8 whole entry): T2 sequence (whole entry)

[10] = target: Adenosine receptor A2a (Rattus norvegicus) (UniProt P30543); test: Displacement of specific [3H]-CGS- 21680 binding to Adenosine A2A receptor in rat striatal membranes at 10 e-4M; assay type: cell membranes; details: Membrane
Rattus norvegicus [11] = species on record: Rattus norvegicus; test: Ratio of binding affinities for rat A1 receptor against human A3 receptor, [Ki(rA1) / Ki (hA3)].; procedure, shortened: as §6
Adenosine receptor A1 [12] = target: T1, Adenosine receptor A1; test: Displacement of specific [3H]R-PIA binding to Adenosine A1 receptor in rat brain membranes.
[13] = target: Adenosine receptor A2a (Rattus norvegicus) (UniProt P30543); test: Displacement of specific [3H]-CGS- 21680 binding to Adenosine A2A receptor in rat striatal membranes at 10 e-5M; assay type: cell membranes; details: Membrane
Adenosine receptor A3 [14] = target: T5, Adenosine receptor A3 (Rattus norvegicus, UniProt P28647); test: as §3; assay type: cell-based
T5 sequence (P28647 whole entry): T3 sequence (whole entry)

[15] = target: Adenosine receptor A2a (Rattus norvegicus) (UniProt P30543); test: as §1; assay type: cell membranes; parameters: concentration or dose not given beside the values; details: Membrane, concentration not given here; procedure, shortened: as §2

Adenosine receptor A2a (Rattus norvegicus), sequence (P30543 whole entry): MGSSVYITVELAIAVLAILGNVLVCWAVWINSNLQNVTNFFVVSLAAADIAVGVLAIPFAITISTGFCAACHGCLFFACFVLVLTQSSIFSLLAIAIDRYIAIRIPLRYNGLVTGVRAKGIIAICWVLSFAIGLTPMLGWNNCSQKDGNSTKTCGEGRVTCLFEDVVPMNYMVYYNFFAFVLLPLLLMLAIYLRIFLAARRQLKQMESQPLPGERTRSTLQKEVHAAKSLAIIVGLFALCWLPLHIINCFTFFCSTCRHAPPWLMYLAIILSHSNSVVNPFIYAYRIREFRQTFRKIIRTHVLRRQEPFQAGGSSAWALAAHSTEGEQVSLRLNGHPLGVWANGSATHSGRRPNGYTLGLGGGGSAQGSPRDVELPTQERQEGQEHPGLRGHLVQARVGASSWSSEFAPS
Adenosine receptor A2a, sequence (P30543 whole entry): as above

SMILES	Ki (Adenosine receptor A1 [1]) [µM]	Ratio (Rattus norvegicus [6])	Ratio (Rattus norvegicus [7])	pKi [8]	Ki (Adenosine receptor A3 [9]) [nM]	Ratio (Rattus norvegicus [11])	Ki (Adenosine receptor A1 [12]) [µM]	further results
CCOC(=O)c1c(-c2ccccc2)nc(CC)c(C(=O)SCC)c1CCCN1C(=O)c2ccccc2C1=O	5.24							Displacement [2]: 28%; Displacement [3]: 10%
CCCCCCSC(=O)c1c(CC)nc(-c2cccc(Cl)c2)c(C(=O)OCCC)c1CC				6.66	220	510	113	Displacement [10]: 10%
CCCOC(=O)c1c(-c2ccccc2)nc(CC)c(C(=O)SCCCF)c1CCC	12.6	1.9	81	7.08	82.8	150		Ki (Adenosine receptor A3 [14]): 156 nM; Displacement [3]: < 10%
CCCc1c(C(=O)SCC)c(CCSC(C)=O)nc(-c2ccccc2)c1C(=O)OCC				6.71	193	68	13.2	inhibition [15]: 30%

More lines, main results first:

Ki (Adenosine receptor A1 [1]) [µM]	Ratio (Rattus norvegicus [6])	Ratio (Rattus norvegicus [7])	pKi [8]	Ki (Adenosine receptor A3 [9]) [nM]	Ratio (Rattus norvegicus [11])	Ki (Adenosine receptor A1 [12]) [µM]	SMILES	further results
19.8	< 1	76					CCCOC(=O)c1c(-c2ccccc2)nc(CCF)c(C(=O)SCC)c1CCC	Ki (Adenosine receptor A2a): 30.8 µM; Ki [4]: 0.26 µM; inhibition [5]: 15%
	22	42	8.08		820		CCCOC(=O)c1c(-c2ccccc2)nc(CC)c(C(=O)SCC)c1CC	Displacement [13]: 10%
			7.64	23	590	13.5	CCCOC(=O)c1c(-c2ccccc2F)nc(CC)c(C(=O)SCC)c1CCC	Ki (Adenosine receptor A2a): 8.63 µM
